In ChEMBL document CHEMBL1147736, “Trisubstituted acridines as G-quadruplex telomere targeting agents. Effects of extensions of the 3,6- and 9-side chains on quadruplex binding, telomerase activity, and cell proliferation” (J Med Chem, 2006):
Active and inactive are the calls of the source. The calls are words filed in the database; no cut-off is given here.

Experiments:
Nucleic Acid = assay: Ratio of binding constant of compound binding to human quadruplex DNA over that of duplex DNA; type: nucleic-acid assay
Summary of the method: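 Streptavidin-chip SPR (BIAcore 2000/3000) with biotinylated quadruplex or -AATT- duplex DNA loaded at 25 nM. Run in HEPES buffer pH 7.4 (0.20 M KCl, 3 mM EDTA, P20) at 25 °C. Steady-state RU from sensorgram plateaus, flow 10–30 µL/min, plotted against free compound concentration to fit binding constants. Value is the ratio of quadruplex to duplex constants.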

IMR-90 = assay: Cytotoxicity in human IMR90 cells by SRB assay; type: functional, cell-based
[1] = biological target: Telomerase reverse transcriptase (Homo sapiens, UniProt O14746); assay: Inhibition of telomerase activity from human A2780 cells; type: functional, cell-based
Telomerase reverse transcriptase, sequence (O14746 whole entry): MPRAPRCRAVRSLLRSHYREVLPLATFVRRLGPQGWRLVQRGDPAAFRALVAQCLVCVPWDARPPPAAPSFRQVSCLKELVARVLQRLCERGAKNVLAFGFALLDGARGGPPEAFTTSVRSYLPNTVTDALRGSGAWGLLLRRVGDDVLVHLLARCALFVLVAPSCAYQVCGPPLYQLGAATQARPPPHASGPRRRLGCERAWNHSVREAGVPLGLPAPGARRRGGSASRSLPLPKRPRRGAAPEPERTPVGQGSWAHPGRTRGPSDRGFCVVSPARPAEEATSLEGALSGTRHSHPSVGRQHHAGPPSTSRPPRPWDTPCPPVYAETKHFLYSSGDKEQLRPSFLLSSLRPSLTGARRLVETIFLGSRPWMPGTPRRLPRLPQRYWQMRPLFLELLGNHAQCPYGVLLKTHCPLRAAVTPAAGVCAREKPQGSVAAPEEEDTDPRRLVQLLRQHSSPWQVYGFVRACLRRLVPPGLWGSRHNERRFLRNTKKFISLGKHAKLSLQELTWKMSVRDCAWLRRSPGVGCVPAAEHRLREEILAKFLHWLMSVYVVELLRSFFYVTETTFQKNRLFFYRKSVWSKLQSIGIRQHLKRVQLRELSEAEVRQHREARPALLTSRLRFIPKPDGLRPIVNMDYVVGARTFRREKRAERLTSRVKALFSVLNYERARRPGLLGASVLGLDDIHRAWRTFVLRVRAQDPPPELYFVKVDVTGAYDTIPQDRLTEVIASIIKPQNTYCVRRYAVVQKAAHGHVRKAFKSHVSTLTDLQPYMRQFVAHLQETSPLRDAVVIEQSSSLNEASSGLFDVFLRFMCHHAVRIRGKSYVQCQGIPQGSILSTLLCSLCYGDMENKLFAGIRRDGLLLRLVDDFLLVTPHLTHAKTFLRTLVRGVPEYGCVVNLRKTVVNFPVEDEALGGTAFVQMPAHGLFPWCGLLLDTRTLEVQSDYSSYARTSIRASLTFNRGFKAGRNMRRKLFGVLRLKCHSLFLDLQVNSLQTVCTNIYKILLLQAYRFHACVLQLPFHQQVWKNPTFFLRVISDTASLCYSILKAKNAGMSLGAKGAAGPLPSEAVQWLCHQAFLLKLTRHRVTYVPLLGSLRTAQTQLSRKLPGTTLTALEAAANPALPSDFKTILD
Summary of the method: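 TRAP assay with A2780 protein extract, Bradford-quantified. ACX primer (1 µM) and Taq added, 33 PCR cycles. Products on 10% PAGE with SYBR Green I, quantified by gel scanning against a no-protein or heat-inactivated control. Result reported as telEC50.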

MCF7 [2] = assay: Cytotoxicity in human MCF7 cells by SRB assay; type: functional, cell-based
[3] = biological target: DNA polymerase I, thermostable (Thermus aquaticus) (UniProt P19821); assay: Inhibition of TAQ polymerase activity at 2 uM
DNA polymerase I, thermostable (Thermus aquaticus), sequence (P19821 whole entry): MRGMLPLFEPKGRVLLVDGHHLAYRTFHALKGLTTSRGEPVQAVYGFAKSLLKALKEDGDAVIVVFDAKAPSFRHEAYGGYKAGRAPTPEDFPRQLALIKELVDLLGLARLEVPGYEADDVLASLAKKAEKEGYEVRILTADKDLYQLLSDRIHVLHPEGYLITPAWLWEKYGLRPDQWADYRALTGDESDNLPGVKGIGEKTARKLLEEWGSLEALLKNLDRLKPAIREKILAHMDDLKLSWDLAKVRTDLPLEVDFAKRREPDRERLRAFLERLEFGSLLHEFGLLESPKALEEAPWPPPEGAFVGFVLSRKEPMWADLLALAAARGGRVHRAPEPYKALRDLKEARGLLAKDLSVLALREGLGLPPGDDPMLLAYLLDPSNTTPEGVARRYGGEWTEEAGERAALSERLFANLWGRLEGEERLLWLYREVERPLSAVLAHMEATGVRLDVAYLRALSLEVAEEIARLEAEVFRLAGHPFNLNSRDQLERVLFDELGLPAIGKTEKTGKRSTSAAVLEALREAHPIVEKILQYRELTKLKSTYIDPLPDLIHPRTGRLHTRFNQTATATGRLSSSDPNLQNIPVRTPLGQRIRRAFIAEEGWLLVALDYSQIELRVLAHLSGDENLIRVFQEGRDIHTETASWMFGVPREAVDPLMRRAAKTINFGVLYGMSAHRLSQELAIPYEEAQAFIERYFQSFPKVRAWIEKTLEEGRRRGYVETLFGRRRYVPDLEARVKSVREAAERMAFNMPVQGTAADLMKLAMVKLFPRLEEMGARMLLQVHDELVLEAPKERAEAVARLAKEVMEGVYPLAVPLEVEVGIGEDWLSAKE
Summary of the method: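 PCR with TS forward primer, NT reverse primer (0.5 µM), TSNT template (200 pM), 1 mM MgCl₂, 20 µM dNTPs and 1.25 U Taq, plus compound. Run: 92 °C 2 min, then 33 cycles of 92/52/72 °C. 36 bp product resolved on 10% polyacrylamide gel, stained with SYBR Green I.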

MCF7 [4] = assay: Increase in senescence in MCF7 cells by staining with SA-beta-Gal at 1 uM; type: functional, cell-based; details: Homo sapiens
Summary of the method: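 MCF7 cells in DMEM, counted and reseeded on day 1, treated that day and re-dosed on day 4 each week, over 4 weeks. Weekly, 1 × 10⁵ cells seeded with compound for about 24 h, then fixed and stained with X-gal solution (citrate/phosphate pH 6.0, ferro/ferricyanide) overnight at 37 °C. Blue cells counted by light microscopy as percentage of total versus vehicle control.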

Structure (SMILES)	Ratio (Nucleic Acid)	IC50 (IMR-90)	EC50 [1]	IC50 (MCF7 [2])	inhibition [3]	Activity (MCF7 [4])
O=C(CCN1CCCC1)Nc1ccc(Nc2c3ccc(NC(=O)CCN4CCCC4)cc3nc3cc(NC(=O)CCN4CCCC4)ccc23)cc1	29	> 25 µM	0.067 µM	> 25 µM		
O=C(CCCCN1CCCC1)Nc1ccc2c(Nc3ccc(NC(=O)CCN4CCCC4)cc3)c3ccc(NC(=O)CCCCN4CCCC4)cc3nc2c1	1.6	> 25 µM	0.255 µM	> 25 µM		
O=C(CCCN1CCCC1)Nc1ccc2c(Nc3ccc(NC(=O)CCN4CCCC4)cc3)c3ccc(NC(=O)CCCN4CCCC4)cc3nc2c1	0.6	> 25 µM	0.326 µM	> 25 µM		
CN(C)c1ccc(Nc2c3ccc(NC(=O)CCN4CCCC4)cc3nc3cc(NC(=O)CCN4CCCC4)ccc23)cc1	31	> 25 µM			< 25%	
O=C(CCN1CCCC1)Nc1ccc(Nc2c3ccccc3nc3ccccc23)cc1			> 20 µM			
O=C(CCN1CCCC1)Nc1ccc2c(Nc3ccc(NC(=O)CN4CCCC4)cc3)c3ccc(NC(=O)CCN4CCCC4)cc3nc2c1	10.9	> 25 µM	0.167 µM	> 25 µM		
CN(C)c1ccc(Nc2c3ccc(NC(=O)CCCCN4CCCC4)cc3nc3cc(NC(=O)CCCCN4CCCC4)ccc23)cc1	4.5	> 25 µM	1.93 µM	> 25 µM	< 25%	
O=C(CN1CCCC1)Nc1ccc2cc3ccc(NC(=O)CN4CCCC4)cc3nc2c1	1.2		5.2 µM			
O=C(CCCN1CCCC1)Nc1ccc(Nc2c3ccc(NC(=O)CCN4CCCC4)cc3nc3cc(NC(=O)CCN4CCCC4)ccc23)cc1	12.8	> 25 µM	0.117 µM	> 25 µM		
CN(C)c1ccc(Nc2c3ccc(NC(=O)CCCN4CCCC4)cc3nc3cc(NC(=O)CCCN4CCCC4)ccc23)cc1	48	> 25 µM	0.099 µM	8.75 µM	< 25%	Active
O=C(CCCCCN1CCCC1)Nc1ccc2c(Nc3ccc(NC(=O)CCN4CCCC4)cc3)c3ccc(NC(=O)CCCCCN4CCCC4)cc3nc2c1	72	> 25 µM	0.146 µM	> 25 µM		
CN(C)c1ccc(Nc2c3ccc(NC(=O)CCCCCN4CCCC4)cc3nc3cc(NC(=O)CCCCCN4CCCC4)ccc23)cc1	5.8	> 25 µM	6.91 µM	> 25 µM	< 25%	
